In ChEMBL document CHEMBL1141158, “New 5-hydroxytryptamine(1A) receptor ligands containing a norbornene nucleus: synthesis and in vitro pharmacological evaluation” (J Med Chem, 2005):

Key:
[1] = biological target: T1, 5-hydroxytryptamine receptor 2C (Rattus norvegicus, UniProt P08909); experiment: Inhibition of 1 nM [3H]mesulergine binding to Serotonin 5-HT2C receptor from rat brain cortex
T1 sequence (P08909 whole entry): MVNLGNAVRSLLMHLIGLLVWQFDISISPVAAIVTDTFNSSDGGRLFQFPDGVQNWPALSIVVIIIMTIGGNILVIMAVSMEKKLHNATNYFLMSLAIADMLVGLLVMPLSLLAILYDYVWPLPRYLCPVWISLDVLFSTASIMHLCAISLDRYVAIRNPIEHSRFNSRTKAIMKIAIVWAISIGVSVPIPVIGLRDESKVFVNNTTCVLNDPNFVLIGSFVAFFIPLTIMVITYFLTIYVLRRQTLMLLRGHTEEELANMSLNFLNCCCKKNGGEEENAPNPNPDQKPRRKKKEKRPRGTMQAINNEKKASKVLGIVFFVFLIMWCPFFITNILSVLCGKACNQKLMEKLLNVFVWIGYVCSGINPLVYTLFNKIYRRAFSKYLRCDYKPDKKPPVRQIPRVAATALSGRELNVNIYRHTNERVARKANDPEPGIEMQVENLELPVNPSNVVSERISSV

[2] = biological target: 5-hydroxytryptamine receptor 2A (Rattus norvegicus, UniProt P14842); experiment: Inhibition of 0.4 nM [3H]ketanserin binding to Serotonin 5-HT2A receptor from rat brain cortex
Chain of 5-hydroxytryptamine receptor 2A (P14842 whole entry): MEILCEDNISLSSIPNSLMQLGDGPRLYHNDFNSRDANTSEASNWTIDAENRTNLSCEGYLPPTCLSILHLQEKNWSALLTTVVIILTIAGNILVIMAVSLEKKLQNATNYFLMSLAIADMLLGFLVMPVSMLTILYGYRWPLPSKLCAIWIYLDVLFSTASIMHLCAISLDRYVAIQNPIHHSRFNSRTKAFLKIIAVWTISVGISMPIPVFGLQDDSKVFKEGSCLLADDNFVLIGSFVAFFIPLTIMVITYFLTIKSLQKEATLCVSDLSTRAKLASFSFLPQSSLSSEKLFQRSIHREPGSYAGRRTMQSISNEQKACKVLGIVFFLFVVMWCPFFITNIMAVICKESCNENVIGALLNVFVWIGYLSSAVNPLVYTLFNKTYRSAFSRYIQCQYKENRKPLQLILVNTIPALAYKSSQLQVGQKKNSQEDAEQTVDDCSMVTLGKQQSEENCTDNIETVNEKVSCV

[3] = biological target: T2, Adrenergic receptor alpha-1 (Rattus norvegicus, UniProt P15823+P23944+P43140); experiment: Inhibition of [3H]prazosin bindign to Adrenergic alpha 1 receptor from rat brain cortex
T2 sequence (P15823 whole entry): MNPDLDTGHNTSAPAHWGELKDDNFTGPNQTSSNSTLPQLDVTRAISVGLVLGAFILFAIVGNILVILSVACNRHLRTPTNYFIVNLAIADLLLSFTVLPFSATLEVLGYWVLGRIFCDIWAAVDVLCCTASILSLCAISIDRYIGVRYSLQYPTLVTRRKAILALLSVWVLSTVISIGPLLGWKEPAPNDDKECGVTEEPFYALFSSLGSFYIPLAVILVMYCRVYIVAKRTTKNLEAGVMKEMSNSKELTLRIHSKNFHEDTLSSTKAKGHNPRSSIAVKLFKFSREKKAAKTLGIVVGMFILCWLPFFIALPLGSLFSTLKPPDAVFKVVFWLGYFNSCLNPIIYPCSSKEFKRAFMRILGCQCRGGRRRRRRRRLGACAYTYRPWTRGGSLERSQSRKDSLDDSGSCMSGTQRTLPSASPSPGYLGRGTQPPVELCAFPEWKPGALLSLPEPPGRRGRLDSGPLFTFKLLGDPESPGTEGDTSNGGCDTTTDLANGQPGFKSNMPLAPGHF
T2 sequence (P23944 whole entry): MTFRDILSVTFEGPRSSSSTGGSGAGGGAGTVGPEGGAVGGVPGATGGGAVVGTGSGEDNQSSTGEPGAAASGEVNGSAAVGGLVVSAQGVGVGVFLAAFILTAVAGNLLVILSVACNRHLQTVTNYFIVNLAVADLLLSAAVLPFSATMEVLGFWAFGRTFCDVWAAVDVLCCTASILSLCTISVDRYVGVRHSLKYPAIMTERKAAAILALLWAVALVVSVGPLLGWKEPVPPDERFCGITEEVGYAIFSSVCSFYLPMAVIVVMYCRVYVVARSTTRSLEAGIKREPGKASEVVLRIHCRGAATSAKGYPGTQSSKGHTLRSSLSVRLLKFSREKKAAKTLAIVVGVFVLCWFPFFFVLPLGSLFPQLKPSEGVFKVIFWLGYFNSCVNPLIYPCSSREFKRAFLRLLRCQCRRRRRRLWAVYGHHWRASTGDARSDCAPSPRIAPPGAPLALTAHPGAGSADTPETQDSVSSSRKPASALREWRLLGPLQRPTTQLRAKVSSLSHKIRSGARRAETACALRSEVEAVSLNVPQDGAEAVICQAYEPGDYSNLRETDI
T2 sequence (P43140 whole entry): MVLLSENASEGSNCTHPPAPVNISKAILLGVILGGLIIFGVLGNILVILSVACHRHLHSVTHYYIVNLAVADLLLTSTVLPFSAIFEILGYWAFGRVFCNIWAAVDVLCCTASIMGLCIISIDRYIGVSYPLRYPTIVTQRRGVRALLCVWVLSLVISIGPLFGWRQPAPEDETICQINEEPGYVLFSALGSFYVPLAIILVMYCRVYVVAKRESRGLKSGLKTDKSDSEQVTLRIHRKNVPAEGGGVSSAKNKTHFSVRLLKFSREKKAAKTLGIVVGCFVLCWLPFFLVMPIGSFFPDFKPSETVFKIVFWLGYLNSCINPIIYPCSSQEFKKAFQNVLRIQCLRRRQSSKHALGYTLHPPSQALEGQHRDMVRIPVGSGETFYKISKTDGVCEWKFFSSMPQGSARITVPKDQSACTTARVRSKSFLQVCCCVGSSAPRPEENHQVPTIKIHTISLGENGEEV
Summary of the method: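 Cortical membranes in 50 mM Tris-HCl pH 7.4, 10 mg fresh tissue per tube, with [3H]prazosin 0.4 nM final; 30 min at 25 °C, then vacuum filtration on GF/B and scintillation counting. 10 μM phentolamine defined nonspecific binding. Six test concentrations in triplicate; IC50 from competition curves, Ki by Cheng–Prusoff using Scatchard KD.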

[4] = biological target: T3, 5-hydroxytryptamine receptor 1A (Rattus norvegicus, UniProt P19327); experiment: Inhibition of [3H]8-OH-DPAT binding to Serotonin 5-HT1A receptor from rat brain cortex
T3 sequence (P19327 whole entry): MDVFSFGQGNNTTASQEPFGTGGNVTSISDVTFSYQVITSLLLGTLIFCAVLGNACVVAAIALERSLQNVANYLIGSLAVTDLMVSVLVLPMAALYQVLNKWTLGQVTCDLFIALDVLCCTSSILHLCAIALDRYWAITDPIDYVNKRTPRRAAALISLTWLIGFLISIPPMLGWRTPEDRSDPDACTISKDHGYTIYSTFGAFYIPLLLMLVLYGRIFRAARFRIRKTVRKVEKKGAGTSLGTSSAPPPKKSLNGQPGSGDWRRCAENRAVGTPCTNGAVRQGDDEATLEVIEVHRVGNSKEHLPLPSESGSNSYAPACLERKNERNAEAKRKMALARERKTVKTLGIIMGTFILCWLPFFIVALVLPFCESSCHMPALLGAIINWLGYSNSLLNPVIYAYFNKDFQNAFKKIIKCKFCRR

D(1A) dopamine receptor = D(1A) dopamine receptor (Rattus norvegicus, UniProt P18901); experiment: Inhibition of [3H]SCH-23,390 binding to Dopamine D1 receptor from rat striatum
Chain of D(1A) dopamine receptor (P18901 whole entry): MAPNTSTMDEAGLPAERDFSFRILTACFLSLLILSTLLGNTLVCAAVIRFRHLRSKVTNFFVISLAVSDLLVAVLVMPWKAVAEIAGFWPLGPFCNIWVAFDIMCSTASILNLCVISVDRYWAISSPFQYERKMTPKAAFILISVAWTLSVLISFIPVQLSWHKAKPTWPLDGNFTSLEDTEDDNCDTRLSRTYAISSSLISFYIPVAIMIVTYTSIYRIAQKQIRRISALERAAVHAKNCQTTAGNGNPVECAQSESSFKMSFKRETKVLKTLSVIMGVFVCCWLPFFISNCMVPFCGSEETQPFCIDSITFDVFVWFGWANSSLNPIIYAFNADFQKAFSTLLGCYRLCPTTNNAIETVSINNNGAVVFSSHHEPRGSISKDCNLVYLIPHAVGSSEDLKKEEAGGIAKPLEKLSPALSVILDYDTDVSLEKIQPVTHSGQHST
Summary of the method: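 Rat striatal membranes washed twice by 50 000g spins, resuspended in Tris-HCl pH 7.1 with NaCl, KCl, CaCl2, MgCl2, ascorbic acid, 10 μM pargyline; 3 mg fresh tissue per tube. [3H]SCH-23390 at 0.4 nM final, 15 min at 37 °C, GF/B filtration, scintillation counting. Nonspecific with 0.1 μM piflutixol. Six concentrations in triplicate; IC50 converted to Ki by Cheng–Prusoff.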

D(2) dopamine receptor = D(2) dopamine receptor (Rattus norvegicus, UniProt P61169); experiment: Inhibition of [3H]spiperone binding to Dopamine D2 receptor from rat striatum
Chain of D(2) dopamine receptor (P61169 whole entry): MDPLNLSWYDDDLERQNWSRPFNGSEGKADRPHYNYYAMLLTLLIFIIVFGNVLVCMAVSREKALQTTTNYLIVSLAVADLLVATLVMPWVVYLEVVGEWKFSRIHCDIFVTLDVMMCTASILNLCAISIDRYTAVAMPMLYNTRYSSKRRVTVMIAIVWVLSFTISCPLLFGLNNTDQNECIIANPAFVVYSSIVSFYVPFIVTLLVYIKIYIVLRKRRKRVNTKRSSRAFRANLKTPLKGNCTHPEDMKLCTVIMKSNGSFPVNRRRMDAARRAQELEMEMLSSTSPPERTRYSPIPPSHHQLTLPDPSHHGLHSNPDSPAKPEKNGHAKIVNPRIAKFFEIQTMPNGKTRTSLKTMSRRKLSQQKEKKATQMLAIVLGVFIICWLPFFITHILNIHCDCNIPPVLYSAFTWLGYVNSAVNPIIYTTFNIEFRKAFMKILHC
Summary of the method: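 Rat striatal membranes washed twice at 50 000g, resuspended in Tris-HCl pH 7.1 with NaCl, KCl, CaCl2, MgCl2, ascorbic acid, 10 μM pargyline; 3 mg fresh tissue per tube. [3H]spiperone 0.4 nM final, 15 min at 37 °C, GF/B filtration, scintillation counting. Nonspecific defined with 1 μM (+)-butaclamol. Six concentrations, triplicate; Ki via Cheng–Prusoff.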

[5] = biological target: T4, Adrenergic receptor alpha-2 (Rattus norvegicus, UniProt P22086+P19328+P22909); experiment: Inhibition of [3H]yohimbine binding to Adrenergic receptor alpha 2 receptor from rat brain cortex
T4 sequence (P22086 whole entry): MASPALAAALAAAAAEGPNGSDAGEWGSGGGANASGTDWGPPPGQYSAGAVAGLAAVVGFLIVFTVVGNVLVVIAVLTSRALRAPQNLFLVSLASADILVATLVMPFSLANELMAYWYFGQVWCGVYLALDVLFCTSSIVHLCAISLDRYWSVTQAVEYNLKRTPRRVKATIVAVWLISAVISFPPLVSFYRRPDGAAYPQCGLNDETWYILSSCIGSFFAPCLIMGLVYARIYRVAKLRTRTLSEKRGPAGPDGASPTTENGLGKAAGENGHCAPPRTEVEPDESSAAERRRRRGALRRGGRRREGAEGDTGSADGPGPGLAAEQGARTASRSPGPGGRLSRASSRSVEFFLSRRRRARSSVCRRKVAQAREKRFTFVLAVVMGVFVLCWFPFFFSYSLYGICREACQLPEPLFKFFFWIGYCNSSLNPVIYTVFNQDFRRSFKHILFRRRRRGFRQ
T4 sequence (P19328 whole entry): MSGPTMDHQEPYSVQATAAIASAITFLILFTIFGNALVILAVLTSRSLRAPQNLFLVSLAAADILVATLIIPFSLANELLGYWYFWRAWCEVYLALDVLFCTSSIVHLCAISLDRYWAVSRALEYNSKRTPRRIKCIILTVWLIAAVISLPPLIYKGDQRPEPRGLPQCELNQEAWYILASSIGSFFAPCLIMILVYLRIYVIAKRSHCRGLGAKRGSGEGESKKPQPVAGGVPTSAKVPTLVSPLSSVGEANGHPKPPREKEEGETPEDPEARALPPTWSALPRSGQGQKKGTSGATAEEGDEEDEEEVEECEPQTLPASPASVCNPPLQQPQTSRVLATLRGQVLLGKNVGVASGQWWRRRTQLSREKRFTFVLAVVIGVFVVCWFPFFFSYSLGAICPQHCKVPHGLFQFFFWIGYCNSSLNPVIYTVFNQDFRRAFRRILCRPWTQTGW
T4 sequence (P22909 whole entry): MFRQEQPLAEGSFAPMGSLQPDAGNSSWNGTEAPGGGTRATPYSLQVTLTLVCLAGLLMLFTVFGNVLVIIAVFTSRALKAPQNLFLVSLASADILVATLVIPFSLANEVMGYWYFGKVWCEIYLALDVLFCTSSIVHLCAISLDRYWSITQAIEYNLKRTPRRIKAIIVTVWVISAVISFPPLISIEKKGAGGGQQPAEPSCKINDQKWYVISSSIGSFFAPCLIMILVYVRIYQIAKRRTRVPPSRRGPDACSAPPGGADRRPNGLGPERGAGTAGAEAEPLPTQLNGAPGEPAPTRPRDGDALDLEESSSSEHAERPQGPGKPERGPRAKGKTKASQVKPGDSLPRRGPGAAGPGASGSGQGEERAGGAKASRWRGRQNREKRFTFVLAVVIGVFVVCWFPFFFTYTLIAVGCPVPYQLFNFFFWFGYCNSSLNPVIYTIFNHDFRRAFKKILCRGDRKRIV
Summary of the method: (§1)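 Brain cortex homogenized in 5 mM Tris-HCl/5 mM EDTA, washed three times at 50 000g, resuspended in 50 mM Tris-HCl/0.5 mM EDTA pH 7.5; 10 mg fresh tissue per tube. [3H]yohimbine 1 nM final, 30 min at 25 °C, GF/B filtration, scintillation counting. Six concentrations in triplicate; IC50 converted to Ki (Cheng–Prusoff).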

[6] = biological target: T4, Adrenergic receptor alpha-2; experiment: Inhibition of [3H]yohimbine binding to Adrenergic alpha 2 receptor from rat brain cortex; summary of the method: as §1

SMILES	Ki [1]	Ki [2]	Ki [3]	Ki [4]	Ki (D(1A) dopamine receptor; read-out: Ki)	Ki (D(2) dopamine receptor)	Ki [5]	Ki (D(1A) dopamine receptor)	Ki (D(2) dopamine receptor; read-out: Ki)	Ki [6]
O=C1C2C3C=CC(C3)C2C(=O)N1OCCN1CCN(c2ncccn2)CC1 (stereo not drawn)		> 10000 nM		384 nM						
COc1ccccc1N1CCN(CCON2C(=O)C3C4C=CC(C4)C3C2=O)CC1 (stereo not drawn)	> 10000 nM	> 10000 nM		45 nM						
O=C1C2C3C=CC(C3)C2C(=O)N1OCCCN1CCN(c2ccccc2Cl)CC1 (stereo not drawn)	423 nM	3900 nM	128 nM	4.13 nM		Not Active	3140 nM	Not Active		
O=C1C2C3C=CC(C3)C2C(=O)N1OCCCN1CCN(c2ccccn2)CC1 (stereo not drawn)	> 10000 nM	> 10000 nM		30.3 nM						
O=C1C2C3C=CC(C3)C2C(=O)N1OCCN1CCN(c2cccc(C(F)(F)F)c2)CC1 (stereo not drawn)	> 10000 nM	4010 nM	> 10000 nM	2.14 nM	> 10000 nM		> 10000 nM		> 10000 nM	
O=C1C2C3C=CC(C3)C2C(=O)N1OCCN1CCN(c2ccccc2Cl)CC1 (stereo not drawn)	> 10000 nM	> 10000 nM	747 nM		> 10000 nM				> 10000 nM	691 nM
COc1ccccc1N1CCN(CCCON2C(=O)C3C4C=CC(C4)C3C2=O)CC1 (stereo not drawn)	> 10000 nM	> 10000 nM	75.3 nM	0.021 nM	> 10000 nM		3650 nM		> 10000 nM	

Now those with a lower Ki [2], led by results:

Ki [1]	Ki [2]	Ki [3]	Ki [4]	Ki (D(1A) dopamine receptor; read-out: Ki)	Ki (D(2) dopamine receptor)	Ki [5]	Ki (D(1A) dopamine receptor)	Ki (D(2) dopamine receptor; read-out: Ki)	Ki [6]	SMILES
> 10000 nM	3510 nM		382 nM							O=C1C2C3C=CC(C3)C2C(=O)N1OCCN1CCN(c2ccccn2)CC1 (stereo not drawn)
> 10000 nM	2700 nM		27.1 nM							O=C1C2C3C=CC(C3)C2C(=O)N1OCCN1CCN(c2cccc(Cl)c2)CC1 (stereo not drawn)
> 10000 nM	2680 nM	358 nM	5.13 nM	4510 nM		4680 nM		670 nM		O=C1C2C3C=CC(C3)C2C(=O)N1OCCCN1CCN(c2cccc(C(F)(F)F)c2)CC1 (stereo not drawn)
733 nM	547 nM	141 nM	3.36 nM	> 10000 nM	Not Active	1710 nM				O=C1C2C3C=CC(C3)C2C(=O)N1OCCCN1CCN(c2cccc(Cl)c2)CC1 (stereo not drawn)
> 10000 nM	118 nM		49.5 nM							O=C1C2C3C=CC(C3)C2C(=O)N1OCCCN1CCN(c2ncccn2)CC1 (stereo not drawn)
